{"source": "ChEMBL document CHEMBL3769366", "about": "“Novel tricyclic pyrazolo[1,5-d][1,4]benzoxazepin-5(6H)-one: Design, synthesis, model and use as hMAO-B inhibitors” (Bioorg Med Chem, 2016)", "key": {"[1]": {"molecular_target": "T1, Amine oxidase [flavin-containing] A (Homo sapiens, UniProt P21397)", "T1 sequence (P21397 whole entry)": "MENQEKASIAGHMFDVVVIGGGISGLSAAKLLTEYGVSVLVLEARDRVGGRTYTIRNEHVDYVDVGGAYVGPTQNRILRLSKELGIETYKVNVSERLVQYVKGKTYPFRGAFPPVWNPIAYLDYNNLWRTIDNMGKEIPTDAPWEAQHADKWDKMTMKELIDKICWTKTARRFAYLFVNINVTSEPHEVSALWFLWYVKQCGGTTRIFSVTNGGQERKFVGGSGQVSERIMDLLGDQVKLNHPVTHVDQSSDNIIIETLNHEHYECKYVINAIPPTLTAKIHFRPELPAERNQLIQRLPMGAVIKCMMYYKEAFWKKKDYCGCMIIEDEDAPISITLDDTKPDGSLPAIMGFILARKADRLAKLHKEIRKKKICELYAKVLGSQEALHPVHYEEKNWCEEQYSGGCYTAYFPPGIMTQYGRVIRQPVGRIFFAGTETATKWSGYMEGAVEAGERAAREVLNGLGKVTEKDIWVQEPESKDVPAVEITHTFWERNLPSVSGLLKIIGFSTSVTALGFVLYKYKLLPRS", "experiment": "(§1) Inhibition of recombinant human microsomal MAO-A expressed in baculovirus-infected insect cells using p-tyramine as substrate assessed as H2O2 production pretreated for 15 mins followed by addition of Amplex Red, horseradish peroxidase and substrate measured for 15 mins by fluorimetric method"}, "[2]": {"molecular_target": "T2, Amine oxidase [flavin-containing] B (Homo sapiens, UniProt P27338)", "T2 sequence (P27338 whole entry)": "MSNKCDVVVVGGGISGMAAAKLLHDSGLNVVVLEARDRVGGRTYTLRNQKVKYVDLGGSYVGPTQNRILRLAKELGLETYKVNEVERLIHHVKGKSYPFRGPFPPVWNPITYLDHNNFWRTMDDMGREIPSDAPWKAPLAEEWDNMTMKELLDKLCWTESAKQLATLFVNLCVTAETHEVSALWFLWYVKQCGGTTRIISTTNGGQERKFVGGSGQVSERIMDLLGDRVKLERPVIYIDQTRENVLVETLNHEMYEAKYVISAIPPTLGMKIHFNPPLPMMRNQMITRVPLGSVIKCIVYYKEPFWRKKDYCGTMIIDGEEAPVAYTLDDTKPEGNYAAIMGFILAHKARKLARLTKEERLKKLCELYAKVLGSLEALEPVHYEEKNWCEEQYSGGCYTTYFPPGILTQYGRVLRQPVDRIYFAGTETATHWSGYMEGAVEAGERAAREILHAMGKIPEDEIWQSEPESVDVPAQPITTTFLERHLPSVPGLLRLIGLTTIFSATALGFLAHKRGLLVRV", "experiment": "(§2) Inhibition of recombinant human microsomal MAO-B expressed in baculovirus-infected insect cells using p-tyramine as substrate assessed as H2O2 production pretreated for 15 mins followed by addition of Amplex Red, horseradish peroxidase and substrate measured for 15 mins by fluorimetric method", "format": "cell-based"}, "Homo sapiens": {"species_on_record": "Homo sapiens", "experiment": "Selectivity index, ratio of IC50 for recombinant human microsomal MAO-A to recombinant human microsomal MAO-B"}, "[3]": {"molecular_target": "T1, Amine oxidase [flavin-containing] A", "experiment": "as §1, with “production at 60 uM” for “production”", "conditions": "0.25 h; call rule not given here", "in_short": "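Human MAO-A from microsomes of insect cells infected with recombinant baculovirus, 1.1 µg protein, adjusted to a rate of 165 pmol p-tyramine/min. Inhibitors in 0.05 M sodium phosphate pH 7.4, preincubated 15 min at 37 °C. Reaction started with 200 µM Amplex Red, 1 U/mL HRP and 1 mM p-tyramine. H2O2-derived resorufin fluorescence (ex 545/em 590 nm) read over 15 min at 37 °C, linear phase.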"}, "[4]": {"molecular_target": "T2, Amine oxidase [flavin-containing] B", "experiment": "as §2, with “production at 60 uM” for “production”", "conditions": "0.25 h"}}, "data": [{"molecule": "O=C1COc2ccc(Cl)cc2C2CC(c3ccc(F)cc3)=NN12", "note": "(stereo not given)", "values": [{"measurement": "IC50", "setting": "[1]", "value": 4650, "unit": "nM"}, {"measurement": "IC50", "setting": "[2]", "value": 242, "unit": "nM"}, {"measurement": "Ratio IC50", "setting": "Homo sapiens", "value": 19.2}]}, {"molecule": "O=C1COc2ccc(Cl)cc2C2CC(c3ccccc3)=NN12", "note": "(stereo not given)", "values": [{"measurement": "inhibition (INH)", "setting": "[3]", "value": "Not Active"}, {"measurement": "IC50", "setting": "[2]", "value": 2570, "unit": "nM"}, {"measurement": "Ratio IC50", "setting": "Homo sapiens", "value": 23.4}]}, {"molecule": "CC1Oc2ccccc2C2CC(c3ccccc3)=NN2C1=O", "note": "(stereo not given)", "values": [{"measurement": "inhibition (INH)", "setting": "[3]", "value": "Not Active"}, {"measurement": "IC50", "setting": "[2]", "value": 34700, "unit": "nM"}, {"measurement": "Ratio IC50", "setting": "Homo sapiens", "value": 1.7}]}, {"molecule": "O=C1COc2ccccc2C2CC(c3ccc(Cl)cc3)=NN12", "note": "(stereo not given)", "values": [{"measurement": "IC50", "setting": "[1]", "value": 53300, "unit": "nM"}, {"measurement": "INH", "setting": "[4]", "value": "Not Active"}, {"measurement": "Ratio IC50", "setting": "Homo sapiens", "value": 0.9}]}, {"molecule": "Cc1ccc(C2=NN3C(=O)COc4ccccc4C3C2)cc1", "note": "(stereo not given)", "values": [{"measurement": "inhibition (INH)", "setting": "[3]", "value": "Not Active"}, {"measurement": "INH", "setting": "[4]", "value": "Not Active"}]}, {"molecule": "O=C1COc2ccc(Cl)cc2C2CC(c3ccccc3F)=NN12", "note": "(stereo not given)", "values": [{"measurement": "inhibition (INH)", "setting": "[3]", "value": "Not Active"}, {"measurement": "IC50", "setting": "[2]", "value": 584, "unit": "nM"}, {"measurement": "Ratio IC50", "setting": "Homo sapiens", "value": 103}]}, {"molecule": "COc1ccc(C2=NN3C(=O)COc4ccc(Cl)cc4C3C2)cc1", "note": "(stereo not given)", "values": [{"measurement": "inhibition (INH)", "setting": "[3]", "value": "Not Active"}, {"measurement": "IC50", "setting": "[2]", "value": 2720, "unit": "nM"}, {"measurement": "Ratio IC50", "setting": "Homo sapiens", "value": 22}]}, {"molecule": "O=C1COc2ccccc2C2CC(c3ccccc3Cl)=NN12", "note": "(stereo not given)", "values": [{"measurement": "IC50", "setting": "[1]", "value": 55700, "unit": "nM"}, {"measurement": "IC50", "setting": "[2]", "value": 1320, "unit": "nM"}, {"measurement": "Ratio IC50", "setting": "Homo sapiens", "value": 42.1}]}, {"molecule": "C#CCN(C)[C@H](C)Cc1ccccc1", "note": "[SELEGILINE]", "values": [{"measurement": "inhibition (INH)", "setting": "[3]", "value": "Not Active"}]}, {"molecule": "CC(C)c1ccc(C2=NN3C(=O)COc4ccccc4C3C2)cc1", "note": "(stereo not given)", "values": [{"measurement": "inhibition (INH)", "setting": "[3]", "value": "Not Active"}, {"measurement": "IC50", "setting": "[2]", "value": 3520, "unit": "nM"}, {"measurement": "Ratio IC50", "setting": "Homo sapiens", "value": 17}]}, {"molecule": "CC1Oc2ccccc2C2CC(c3ccc(Cl)cc3)=NN2C1=O", "note": "(stereo not given)", "values": [{"measurement": "inhibition (INH)", "setting": "[3]", "value": "Not Active"}, {"measurement": "IC50", "setting": "[2]", "value": 452, "unit": "nM"}, {"measurement": "Ratio IC50", "setting": "Homo sapiens", "value": 133}]}, {"molecule": "CC1Oc2ccccc2C2CC(c3ccc(F)cc3)=NN2C1=O", "note": "(stereo not given)", "values": [{"measurement": "inhibition (INH)", "setting": "[3]", "value": "Not Active"}, {"measurement": "IC50", "setting": "[2]", "value": 221, "unit": "nM"}, {"measurement": "Ratio IC50", "setting": "Homo sapiens", "value": 271}]}, {"molecule": "COc1ccc(C2=NN3C(=O)COc4ccccc4C3C2)cc1", "note": "(stereo not given)", "values": [{"measurement": "inhibition (INH)", "setting": "[3]", "value": "Not Active"}, {"measurement": "INH", "setting": "[4]", "value": "Not Active"}]}, {"molecule": "O=C1COc2ccc(Cl)cc2C2CC(c3ccc(Cl)cc3)=NN12", "note": "(stereo not given)", "values": [{"measurement": "IC50", "setting": "[1]", "value": 4710, "unit": "nM"}, {"measurement": "IC50", "setting": "[2]", "value": 504, "unit": "nM"}, {"measurement": "Ratio IC50", "setting": "Homo sapiens", "value": 9.3}]}, {"molecule": "Cc1ccccc1C1=NN2C(=O)COc3ccccc3C2C1", "note": "(stereo not given)", "values": [{"measurement": "inhibition (INH)", "setting": "[3]", "value": "Not Active"}, {"measurement": "INH", "setting": "[4]", "value": "Not Active"}]}, {"molecule": "Cc1ccc(C2=NN3C(=O)C(C)Oc4ccccc4C3C2)cc1", "note": "(stereo not given)", "values": [{"measurement": "inhibition (INH)", "setting": "[3]", "value": "Not Active"}, {"measurement": "IC50", "setting": "[2]", "value": 45200, "unit": "nM"}, {"measurement": "Ratio IC50", "setting": "Homo sapiens", "value": 1.3}]}, {"molecule": "COc1ccc(C2=NN3C(=O)COc4c(Br)cc(Br)cc4C3C2)cc1", "note": "(stereo not given)", "values": [{"measurement": "IC50", "setting": "[1]", "value": 4760, "unit": "nM"}, {"measurement": "IC50", "setting": "[2]", "value": 467, "unit": "nM"}, {"measurement": "Ratio IC50", "setting": "Homo sapiens", "value": 10.2}]}, {"molecule": "O=C1COc2ccccc2C2CC(c3ccccc3)=NN12", "note": "(stereo not given)", "values": [{"measurement": "IC50", "setting": "[1]", "value": 2190, "unit": "nM"}, {"measurement": "IC50", "setting": "[2]", "value": 2880, "unit": "nM"}, {"measurement": "Ratio IC50", "setting": "Homo sapiens", "value": 0.8}]}, {"molecule": "O=C1COc2ccccc2C2CC(c3ccc(F)cc3)=NN12", "note": "(stereo not given)", "values": [{"measurement": "inhibition (INH)", "setting": "[3]", "value": "Not Active"}, {"measurement": "IC50", "setting": "[2]", "value": 1780, "unit": "nM"}, {"measurement": "Ratio IC50", "setting": "Homo sapiens", "value": 33.7}]}, {"molecule": "COc1ccc(C2=NN3C(=O)C(C)Oc4ccccc4C3C2)cc1", "note": "(stereo not given)", "values": [{"measurement": "inhibition (INH)", "setting": "[3]", "value": "Not Active"}, {"measurement": "INH", "setting": "[4]", "value": "Not Active"}]}, {"molecule": "CC1Oc2ccccc2C2CC(c3ccccc3Cl)=NN2C1=O", "note": "(stereo not given)", "values": [{"measurement": "IC50", "setting": "[1]", "value": 4050, "unit": "nM"}, {"measurement": "IC50", "setting": "[2]", "value": 348, "unit": "nM"}, {"measurement": "Ratio IC50", "setting": "Homo sapiens", "value": 11.7}]}, {"molecule": "Cc1ccc(C2=NN3C(=O)COc4ccc(Cl)cc4C3C2)cc1", "note": "(stereo not given)", "values": [{"measurement": "IC50", "setting": "[1]", "value": 3900, "unit": "nM"}, {"measurement": "IC50", "setting": "[2]", "value": 1630, "unit": "nM"}, {"measurement": "Ratio IC50", "setting": "Homo sapiens", "value": 2.4}]}]}
